Legend:
[1] = biological target: T1, Amine oxidase [flavin-containing] A (Homo sapiens, UniProt P21397); assay: Inhibition of recombinant human MAOA expressed in insect cell microsomes using kynuramine as substrate preincubated with substrate for 30 mins followed by enzyme addition and measured after 20 mins by fluorescence spectrophotometry
T1 sequence (P21397 whole entry): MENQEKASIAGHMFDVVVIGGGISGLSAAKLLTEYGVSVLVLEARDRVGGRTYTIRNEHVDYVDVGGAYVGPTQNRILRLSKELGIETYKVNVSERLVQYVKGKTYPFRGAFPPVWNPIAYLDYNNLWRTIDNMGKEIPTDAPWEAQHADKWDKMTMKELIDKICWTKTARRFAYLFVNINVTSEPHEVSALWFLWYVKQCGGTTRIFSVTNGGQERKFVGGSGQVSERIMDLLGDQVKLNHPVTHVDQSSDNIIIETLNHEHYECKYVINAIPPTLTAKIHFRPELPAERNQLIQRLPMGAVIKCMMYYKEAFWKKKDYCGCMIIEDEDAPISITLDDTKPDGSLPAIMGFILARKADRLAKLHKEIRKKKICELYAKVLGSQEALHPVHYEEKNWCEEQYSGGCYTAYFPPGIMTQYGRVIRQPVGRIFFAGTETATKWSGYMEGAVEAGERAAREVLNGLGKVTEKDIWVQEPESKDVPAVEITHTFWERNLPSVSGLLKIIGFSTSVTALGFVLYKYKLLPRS
In short: (§1)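 Recombinant human enzyme; kynuramine as substrate for both isoforms. 4-Hydroxyquinoline product read by fluorescence spectrophotometry after alkalization. Rates measured without and with inhibitor at 0.0003–100 µM. IC50 estimated from sigmoidal plots of rate versus log inhibitor concentration. Reported as mean ± standard deviation of triplicate experiments.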

[2] = biological target: T2, Amine oxidase [flavin-containing] B (Homo sapiens, UniProt P27338); assay: Inhibition of recombinant human MAOB expressed in insect cell microsomes using kynuramine as substrate preincubated with substrate for 30 mins followed by enzyme addition and measured after 20 mins by fluorescence spectrophotometry; in short: as §1
T2 sequence (P27338 whole entry): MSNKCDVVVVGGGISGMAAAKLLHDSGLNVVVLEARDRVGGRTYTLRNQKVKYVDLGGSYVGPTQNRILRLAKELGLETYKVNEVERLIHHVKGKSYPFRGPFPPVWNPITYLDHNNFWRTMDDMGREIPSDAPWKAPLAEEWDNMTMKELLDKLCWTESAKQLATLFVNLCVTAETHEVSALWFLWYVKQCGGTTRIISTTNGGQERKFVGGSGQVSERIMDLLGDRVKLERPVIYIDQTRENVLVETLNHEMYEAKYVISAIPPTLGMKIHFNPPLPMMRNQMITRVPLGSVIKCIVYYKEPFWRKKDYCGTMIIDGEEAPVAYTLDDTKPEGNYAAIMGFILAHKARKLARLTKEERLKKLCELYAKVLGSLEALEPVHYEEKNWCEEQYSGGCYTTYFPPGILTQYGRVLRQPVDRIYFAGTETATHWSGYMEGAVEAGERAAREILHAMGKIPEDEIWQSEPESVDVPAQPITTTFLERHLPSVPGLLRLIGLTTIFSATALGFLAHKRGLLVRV

[3] = organism: Homo sapiens; assay: Selectivity index, ratio of IC50 for recombinant human MAOA expressed in insect cell microsomes to IC50 for recombinant human MAOB expressed in insect cell microsomes
[4] = biological target: T2, Amine oxidase [flavin-containing] B; assay: Competitive inhibition of human MAOB expressed in insect cell microsomes using varying levels of kynuramine as substrate measured after 20 mins by Lineweaver-burk plot analysis
In short: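 Activity recorded at 8 kynuramine concentrations (15–250 µM). Runs done without inhibitor and with five inhibitor levels (¼, ½, ¾, 1 and 1¼ × IC50). Mode of inhibition assigned from Lineweaver-Burk plots.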

[5] = biological target: T2, Amine oxidase [flavin-containing] B; assay: Inhibition of recombinant human MAO-B expressed in insect cell microsomes assessed as residual activity using kynuramine as substrate at 4 times IC50 concentration preincubated for 15 mins measured after 20 mins by fluorescence spectroscopy relative to control
In short: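 Enzyme mixed with inhibitor at 4 × IC50 and incubated 15 min, with no dialysis. Residual activity read with kynuramine by 4-hydroxyquinoline fluorescence and expressed against the dialyzed no-inhibitor control.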

[6] = biological target: T2, Amine oxidase [flavin-containing] B; assay: Reversible inhibition of recombinant human MAO-B expressed in insect cell microsomes assessed as residual activity using kynuramine as substrate at 4 times IC50 concentration preincubated for 15 mins with subsequent dialysis for 24 hrs followed by substrate addition measured after 20 mins by fluorescence spectroscopy relative to control
In short: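 Enzyme preincubated 15 min with inhibitor at 4 × IC50, then dialyzed 24 h. Samples then diluted twofold to 2 × IC50. Kynuramine added and reactions run 20 min. 4-Hydroxyquinoline quantified by fluorescence spectrophotometry. Controls: dialysis with no inhibitor (set as 100%) and dialysis with the irreversible inhibitor (R)-deprenyl.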

[7] = biological target: T1, Amine oxidase [flavin-containing] A; assay: Competitive inhibition of human MAOA using p-trifluoromethyl benzylamine as substrate preincubated with substrate for 5 mins followed by enzyme addition by fluorimetric horseradish peroxidase-Amplex Red-coupled assay

| IC50 [1] [µM] | IC50 [2] [µM] | Ratio IC50 [3] | Ki [4] [µM] | Activity [5] [%] | Activity [6] [%] | Ki [7] [µM] | SMILES |
| --- | --- | --- | --- | --- | --- | --- | --- |
| 22.5 | 0.23 | 97 |  |  |  |  | CC(C)c1noc(-c2ccc(C3=NCCN3)cc2)n1 |
| 7.37 | 4.28 | 1.7 |  |  |  |  | c1cc(-c2noc(C3CC3)n2)ccc1C1=NCCN1 |
| > 100 | 0.608 | > 164 |  |  |  |  | O=c1ccc(-c2ccccc2)nn1Cc1noc(-c2ccc(C3=NCCN3)cc2)n1 |
| 24.7 | 0.3 | 82 |  |  |  |  | Cc1ccc(-c2noc(-c3ccc(C4=NCC(C)N4)cc3)n2)s1 (centres undefined) |
| 147 | 1.87 | 78 |  |  |  |  | N#Cc1cccc(C2=NCCN2)c1 |
| > 100 | > 100 |  |  |  |  |  | COc1ccc(C2=NCCN2)cc1Cn1ccnc1C |
| > 100 | 17.2 | > 5.8 |  |  |  |  | N#Cc1ccc(C2=NCCN2c2cnccn2)cc1 |
| > 100 | 41.8 | > 2.4 |  |  |  |  | N#Cc1ccc(C2=NCCN2c2ccc(C(F)(F)F)cn2)cc1 |
| > 100 | 47.6 | > 2.1 |  |  |  |  | c1ccc(-c2ccc(-c3noc(-c4ccc(C5=NCCN5)cc4)n3)cc2)cc1 |
| 2.31 | 0.071 | 32 | 0.038 | 36 | 66 |  | Cc1ccc(-c2nc(-c3ccc(C4=NCCN4)cc3)no2)cc1 |
| 88.3 | 1.06 | 83 |  |  |  |  | c1cc(C2=NCCN2)cc(-c2noc(-c3cccs3)n2)c1 |
| 0.751 | 0.411 | 1.8 |  |  |  |  | CC(C)(C)c1ccc(-c2noc(-c3ccc(C4=NCCN4)cc3)n2)cc1 |
| 17.1 | 0.03 | 570 |  |  |  |  | Clc1ccccc1-c1noc(-c2ccc(C3=NCCN3)cc2)n1 |
|  |  |  |  |  |  | 17 | c1ccc2oc(C3=NCCN3)cc2c1 |
| > 100 | > 100 |  |  |  |  |  | c1ccc2c(c1)Oc1nccnc1N1CCN=C21 |
| > 100 | > 100 |  |  |  |  |  | Cn1ncc2c(c1=O)Oc1ccccc1C1=NCCN12 |
| 1.57 | 0.89 | 1.7 |  |  |  |  | c1csc(-c2noc(-c3ccc(C4=NCCN4)cc3)n2)c1 |

| IC50 [1] [µM] | IC50 [2] [µM] | Ratio IC50 [3] | Ki [4] [µM] | Activity [5] [%] | Activity [6] [%] | Ki [7] [µM] | SMILES |
| --- | --- | --- | --- | --- | --- | --- | --- |
| 12 | 0.216 | 55 |  |  |  |  | COc1cccc(-c2noc(-c3ccc(C4=NCCN4)cc3)n2)c1 |
| 55.5 | 3.64 | 15 |  |  |  |  | Cc1ccc(Cc2noc(-c3ccc(C4=NCCN4)cc3)n2)cc1 |
| 24.6 | 9.02 | 2.7 |  |  |  |  | c1ncn(Cc2ccc(-c3noc(-c4ccc(C5=NCCN5)cc4)n3)cc2)n1 |
| 62.2 | 23.9 | 2.6 |  |  |  |  | Cc1nn(Cc2nc(-c3cccc(C4=NCCN4)c3)no2)c(=O)c2ccccc12 |
| 14.7 | 0.16 | 91 |  |  |  |  | CC1CN=C(c2ccc(-c3noc(-c4ccc(Cl)c(Cl)c4)n3)cc2)N1 (centres undefined) |
| 1.39 | 0.03 | 46 |  |  |  |  | Clc1cccc(-c2nc(-c3cccc(C4=NCCN4)c3)no2)c1 |
| 1.11 | 0.012 | 92 |  |  |  |  | Clc1ccc(-c2noc(-c3ccc(C4=NCCN4)cc3)n2)cc1Cl |
| > 100 | 9.98 | > 10 |  |  |  |  | c1ccc(OCc2noc(-c3ccc(C4=NCCN4)cc3)n2)cc1 |
| > 100 | 1.26 | > 79 |  |  |  |  | O=c1c2ccccc2cnn1Cc1noc(-c2ccc(C3=NCCN3)cc2)n1 |
| > 100 | 0.756 | > 132 |  |  |  |  | COc1ccc(-c2noc(-c3ccc(C4=NCCN4)cc3)n2)cc1OC |
| 32 | > 100 | < 0.32 |  |  |  |  | FC(F)(F)c1cnc2c(c1)Oc1ccccc1C1=NCCN12 |
| 41.1 | 39.7 | 1 |  |  |  |  | Cc1nc(-c2ccc(C3=NCCN3)cc2)no1 |
| > 100 | 18.4 | > 5.4 |  |  |  |  | c1ccc(-n2cc(C3=NCCN3)c(-c3cccs3)n2)cc1 |
| 5.47 | 0.064 | 85 |  |  |  |  | Clc1cccc(-c2noc(-c3ccc(C4=NCCN4)cc3)n2)c1 |
| > 100 | > 100 |  |  |  |  |  | CCOc1ccc(-c2n[nH]cc2C2=NCCN2)cc1 |
| 2.77 | 1.37 | 2 |  |  |  |  | c1ccc(Oc2ccc(-c3noc(-c4ccc(C5=NCCN5)cc4)n3)cc2)cc1 |
| 12.4 | 2.28 | 5.4 |  |  |  |  | Cn1ccnc1SCc1ccc(-c2noc(-c3ccc(C4=NCCN4)cc3)n2)cc1 |

From ChEMBL document CHEMBL4308880, “Novel monoamine oxidase inhibitors based on the privileged 2-imidazoline molecular framework” (Bioorg Med Chem Lett, 2019)
